Results from ChEMBL document CHEMBL1126272, “Inhibition of collagenase by aranciamycin and aranciamycin derivatives” (J Med Chem, 1992).
The source made the active and inactive calls. No cut-off for these calls is given here.

What was measured:
[1] = target: Pancreatic elastase (Sus scrofa) (UniProt P08419+P00772); test: Inhibition of Pancreatic elastase at 10e-5 M; NI means no inhibition; format: protein assay
Outline: (§1)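 Porcine pancreatic elastase diluted to 2 mg/mL in PBS pH 7.5. Substrate N-acetyl-Ala-Ala-Ala-p-nitroanilide, 0.2 mM in PBS with 5% DMSO, preincubated 5 min at 37 °C with or without compound. Enzyme then added and the reaction followed at 410 nm for 5 min. Compounds dissolved in DMSO, ≤0.5% in samples.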

[2] = target: Serine protease 1 (Homo sapiens) (UniProt P07477); test: Inhibitory activity against trypsin at 10e-5 M; NI = no inhibition
Outline: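 Trypsin dissolved at 1 mg/mL in PBS pH 7.5. Substrate N-α-benzoyl-L-arginine-p-nitroanilide, 0.2 mM in PBS with 5% DMSO, preincubated 5 min at 37 °C with or without compound. Enzyme then added and the reaction followed at 410 nm for 5 min. Compounds dissolved in DMSO, ≤0.5% in samples.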

[3] = Concentration inhibiting [3H]TdR incorporation in Yoshida sarcoma tumor cells in vitro in rats; format: functional, cell-based, Rattus norvegicus
Outline: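 Yoshida sarcoma cells kept by weekly intraperitoneal passage in Lewis rats. Peritoneal cells washed, placed in RPMI 1640 with 10% FCS at 37 °C, 5% CO2. Nonadherent cells taken after 2 h, set at 10^6 cells/mL, then exposed 24 h to compounds (10^-8–10^-4 M, DMSO ≤0.5%). [3H]thymidine (1 μCi/mL) given for the last 4 h. IC50 for incorporation into DNA read from dose-response curve.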

[4] = target: T1, Chymotrypsin-like elastase family member 2A (Sus scrofa) (UniProt P08419); test: Inhibitory activity against elastase at a concentration of 10e-5 M; NI means no inhibition; outline: as §1
T1 sequence (whole entry): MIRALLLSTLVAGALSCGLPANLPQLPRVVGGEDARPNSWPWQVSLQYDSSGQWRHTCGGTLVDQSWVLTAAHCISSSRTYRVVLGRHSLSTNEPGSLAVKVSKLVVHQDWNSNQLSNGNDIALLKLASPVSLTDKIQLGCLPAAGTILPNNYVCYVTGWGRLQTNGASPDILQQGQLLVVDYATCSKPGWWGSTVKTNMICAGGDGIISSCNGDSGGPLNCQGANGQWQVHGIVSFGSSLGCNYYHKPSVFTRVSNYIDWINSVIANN

Chain of Serine protease 1 (Homo sapiens) (P07477 whole entry): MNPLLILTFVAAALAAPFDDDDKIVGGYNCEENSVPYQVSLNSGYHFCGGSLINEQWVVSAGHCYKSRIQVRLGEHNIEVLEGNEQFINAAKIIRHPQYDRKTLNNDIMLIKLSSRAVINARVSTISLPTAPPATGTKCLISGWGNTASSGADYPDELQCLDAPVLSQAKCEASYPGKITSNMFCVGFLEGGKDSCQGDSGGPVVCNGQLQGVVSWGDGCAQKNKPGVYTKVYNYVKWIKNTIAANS
Chain of Pancreatic elastase (Sus scrofa) (P00772 whole entry, looked up, one chain of several): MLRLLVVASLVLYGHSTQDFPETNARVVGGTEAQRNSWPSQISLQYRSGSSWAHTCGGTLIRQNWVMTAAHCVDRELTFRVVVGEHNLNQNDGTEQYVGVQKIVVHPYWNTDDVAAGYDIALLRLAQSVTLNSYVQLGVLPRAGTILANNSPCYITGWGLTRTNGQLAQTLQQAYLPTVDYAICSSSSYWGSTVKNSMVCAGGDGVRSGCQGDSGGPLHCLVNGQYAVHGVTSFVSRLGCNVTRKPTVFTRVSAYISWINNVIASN

Row | inhibition [1] | inhibition [2] | IC50 [3] | SMILES | inhibition [4]
1 | inactive | inactive | < 20 nM | COc1cccc2c1C(=O)c1c(O)c3c(c(O)c1C2=O)C[C@@](O)(C(=O)CO)C[C@@H]3O[C@H]1C[C@H](N)[C@H](O)[C@H](C)O1 [DOXORUBICIN] | 
2 | inactive | inactive | 1000 nM | COC1C(O[C@@H]2c3c(cc4c(c3O)C(=O)c3c(O)cccc3C4=O)C(=O)[C@](C)(O)[C@H]2OC)OC(C)C(O)C1O (some centres undefined) | 
3 | inactive | inactive | 5000 nM | COC1C(O[C@@H]2c3c(cc4c(c3O)C(=O)c3c(O)c(N(C)C)cc(N(C)C)c3C4=O)C(=O)[C@@](C)(O)[C@H]2OC)OC(C)C(O)C1O (some centres undefined) | 
4 | inactive | inactive | 630 nM | CCOP(=O)(OCC)O[C@]1(C)C(=O)c2cc3c(c(O)c2[C@@H](OC2OC(C)C(O)C(O)C2OC)[C@@H]1OC)C(=O)c1c(O)cccc1C3=O (some centres undefined) | 
5 | inactive | inactive | 1300 nM | COC1C(O[C@@H]2c3c(cc4c(c3O)C(=O)c3c(O)cccc3C4=O)C(=O)[C@@](C)(O)[C@H]2OC)OC(C)C(OC(C)=O)C1OC(C)=O (some centres undefined) | 
6 | inactive | inactive | 600 nM | CO[C@H]1[C@H](O)c2c(cc3c(c2O)C(=O)c2c(O)cccc2C3=O)C(=O)[C@@]1(C)O | 
7 | inactive | inactive | < 20 nM | COc1cccc2c1C(=O)c1c(O)c3c(c(O)c1C2=O)C[C@@](O)(C(C)=O)C[C@@H]3O[C@H]1C[C@H](N)[C@H](O)[C@H](C)O1 [DAUNORUBICIN] | 
8 | inactive | inactive | 1400 nM | COC1C(O[C@@H]2c3c(cc4c(c3O)C(=O)c3c(O)cccc3C4=O)C(=O)[C@@](C)(O)[C@H]2OC)OC(C)C(O)C1O[Si](C)(C)C(C)(C)C (some centres undefined) | 
9 | inactive | inactive | 630 nM | COC1C(O[C@@H]2c3c(cc4c(c3O)C(=O)c3c(ccc(N(C)C)c3O)C4=O)C(=O)[C@@](C)(O)[C@H]2OC)OC(C)C(O)C1O (some centres undefined) | 
10 | inactive | inactive | 4700 nM | COC1C(C)OC(O[C@@H]2c3c(cc4c(c3O)C(=O)c3c(O)cccc3C4=O)C(=O)[C@@](C)(O)[C@H]2OC)C(OC)C1OC (some centres undefined) | 
11 | inactive | inactive | 3900 nM | COC1C(O[C@@H]2c3c(cc4c(c3O)C(=O)c3c(O)cccc3C4=O)C(/N=N/S(=O)(=O)c3ccc(C)cc3)[C@@](C)(O)[C@H]2OC)OC(C)C(O)C1O (some centres undefined) | 
12 | inactive | inactive | 2200 nM | COC1C(O[C@@H]2c3c(cc4c(c3O)C(=O)c3c(O)cccc3C4=O)C(=O)[C@@](C)(O)[C@H]2OC)OC(C)C(O)C1O (some centres undefined) | 

Row | SMILES | inhibition [1] | inhibition [2] | IC50 [3] | inhibition [4]
13 | CC[C@@]1(O)C[C@H](O[C@H]2C[C@H](N(C)C)[C@H](O[C@H]3C[C@H](O)[C@H](O[C@H]4CCC(=O)[C@H](C)O4)[C@H](C)O3)[C@H](C)O2)c2c(cc3c(c2O)C(=O)c2c(O)cccc2C3=O)[C@H]1C(=O)OC [ACLARUBICIN] |  | inactive | < 20 nM | inactive
